Compound activity (PubChem BioAssay)
A selection: hits, their analogues and other compounds. The true share with any hit is near 5.5%.
PostGolgi ctrl: yeast control strain growth, post-Golgi counter-screen. hit rate 5% among 98,000. efflux-deficient yeast background strain, growth absorbance A615, 16 h. inhibition, % at 10 µM
tolC growth inh: E. coli tolC mutant growth inhibition. AID 573. E. coli BW25113 tolC mutant growth, OD615. growth inhibition, % at 10 µM (by protocol). hit rate 2.2% among 65,000;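 active = growth inhibition at or above a cutoff equal to the mean over every tested compound plus 3 SD, cut at about 60% in these data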;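 note: growth measured after 20 h incubation at 37 °C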
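test system = E. coli BW25113 ΔtolC::kan bacteria | medium = LB with kanamycin 50 µg/mL | signal = OD at 615 nm | schedule = 37 °C, 20 h exposure | evaluation = % inhibition of E. coli growth | compound dosing = one dose of 10 µM final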
PostGolgi yeast: growth inhibition of a yeast mutant, post-Golgi transport screen. inhibition, % at 10 µM. AID 739. post-Golgi transport phenotypic cell assay. hit rate 0.9% among 98,000;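 note: yeast cells grown in 1536-well plates; yeast grown about 18 h at 30C before absorbance read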
Ecoli WT expand: blocks growth of wild type E. coli BW25113 | OD600 absorbance | growth inhibition, % at 100 µM | hit rate 0.15% among 98,000;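 active = growth inhibition above about 50% at one test dose, limit read from the data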;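 note: growth measured after 20 h incubation at 37 °C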
HePTP inh: human HePTP phosphatase inhibition. P35236. recombinant HePTP phosphatase activity, OD absorbance. inhibition, % at 20 µM. hit rate 0.64% among 110,000; in the data active = inhibition above about 50%;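 note: plate controls were vehicle for no effect and reference inhibitor for full effect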
Target sequence (P35236 whole entry, looked up): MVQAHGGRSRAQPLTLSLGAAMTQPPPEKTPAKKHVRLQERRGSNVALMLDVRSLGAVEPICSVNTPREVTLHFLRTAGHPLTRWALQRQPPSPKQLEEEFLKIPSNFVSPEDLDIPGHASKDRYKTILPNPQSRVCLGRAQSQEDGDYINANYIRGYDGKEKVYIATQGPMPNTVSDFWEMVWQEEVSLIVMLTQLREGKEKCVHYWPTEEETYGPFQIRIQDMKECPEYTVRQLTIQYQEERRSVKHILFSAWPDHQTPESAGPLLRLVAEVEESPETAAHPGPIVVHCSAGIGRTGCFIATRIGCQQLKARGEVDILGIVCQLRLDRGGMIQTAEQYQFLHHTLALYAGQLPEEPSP
PLAP act: activators of human placental alkaline phosphatase. P05187. purified PLAP enzyme, luminescent substrate read-out; active compounds read high. activation fold at 20 µM. hit rate 1.2% among 96,000; in the data active = activation fold above about 2
Numbers without * were called inactive; . = not tested or not shown. Cut-off read from the data, not from the text of the source, unless noted: active = inhibition above about 30%; inactive = the rest.

SMILES | PostGolgi ctrl | tolC growth inh | PostGolgi yeast | Ecoli WT expand | HePTP inh | PLAP act
CCOC(=O)c1ccc(N=c2sc(C(=O)OC)cc(=O)n2CCCN2CCOCC2)cc1 | 1.7 | 0.5 | -8.9 | -1.0 | -8.7 | 1.5
O=C(CN(Cc1ccco1)C(=O)c1ccccc1)Nc1ccc(Cl)c(Cl)c1 | 39.0* | . | -8.2 | -5.0 | . | 0.8
C=CCc1cccc2cc(C(=O)N3CCN(Cc4ccccc4)CC3)c(=O)oc12 | . | . | . | . | 7.2 | .
CCCCOc1ccc(/C=C2\N=C(c3ccc(Cl)cc3)OC2=O)cc1 | . | . | . | . | 4.9 | .
O=S(=O)(NCC(c1cccnc1)N1CCN(c2ccccc2F)CC1)c1cccs1 (stereo not given) | 34.7* | . | 61.7* | -4.0 | . | 1.5
O=C(Nc1nc(-c2ccc(Cl)cc2)cs1)C1CC2CCC1C2 (stereo not given) | . | . | . | . | 8.0 | .
Cc1cc(C)c2nc3s/c(=C\c4ccc(-c5ccc(Cl)c(C(=O)O)c5)o4)c(=O)n3c2c1 | . | . | . | . | 89.7* | .
CN1CC=C2C(C#N)=C(N)C(C#N)(C#N)[C@H](c3cccc(Cl)c3)C2C1 (stereo not given in full) | 5.7 | 4.4 | 7.1 | 6.0 | 1.9 | 1
O=C(COc1ccccc1Cl)NNC(=O)c1ccncc1 | . | . | . | . | 101.1* | .
Brc1ccc(-c2cn3nc4c(nc3n2)CCCC4)cc1 | 19.9 | . | 15.2 | -4.0 | . | 1.2
O=C1NN(c2ccccc2)C(=O)/C1=C/c1ccc(-c2ccccc2[N+](=O)[O-])o1 | . | . | . | . | 23.1 | .
Oc1c(N=Nc2cc(C(F)(F)F)ccc2Cl)sc2ccccc12 | . | . | . | . | -4.0 | .
CCC(C)(C)n1nnnc1C(c1cc2ccc(OC)cc2[nH]c1=O)N1CCc2ccccc2C1 (stereo not given) | 9.7 | 77.5* | -1.6 | -14.0 | 2.0 | 1.5
C=CCNC(=O)c1ccc(I)cc1 | . | . | . | . | -5.8 | .
N#CC1=C(N)OC(c2ccccc2)=C(C#N)C1c1ccc2c(c1)OCO2 (stereo not given) | 97.8* | 10.6 | 104.0* | -1.0 | -4.5 | 0.8
CCC(=O)Nn1cnc2c(c1=O)C1(CCCCC1)Cc1ccccc1-2 | 30.9* | . | 3.2 | 12.0 | . | 1.1
Cc1onc(-c2c(F)cccc2Cl)c1C(=O)Nc1cccc2nsnc12 | 42.0* | -13.1 | 2.4 | -4.0 | 6.3 | 1
COc1ccc(OC)c(NC(=O)C(C)Oc2ccccc2)c1 (stereo not given) | . | . | . | . | -5.0 | .
CCOC(=O)c1cnc2ccc(OCC)cc2c1N1CCN(c2ccccc2OC)CC1 | 59.4* | . | -0.5 | -17.0 | . | 1.6
CCOc1ccc(NC(=O)CSc2nc3ccccc3c(=O)n2-c2ccccc2)cc1 | . | . | . | . | 5.7 | .
CCOC(=O)c1ccc(NC(=O)Cc2ccc(Br)cc2)cc1 | . | . | . | . | 7.8 | .
Cc1ccc(-c2ccc(/C=N\NC(=O)C3C(=O)NCC3c3ccccc3)o2)cc1Cl (stereo not given) | 28.1 | . | -4.6 | -18.0 | . | 2.1*
COc1cc(CNCCc2c[nH]c3ccccc23)ccc1OCc1ccc(F)cc1 | 40.6* | . | -0.9 | 37.0 | . | .
O=C(NCC1CCCO1)C(=O)Nc1ccc(Oc2ccccc2)cc1 (stereo not given) | . | . | . | . | -13.5 | .
COC(=O)c1ccccc1NC(=O)CSc1n[nH]c(CC(C)C)n1 | 11.9 | 8.6 | -6.7 | -1.0 | 7.1 | 2.4*
SMILES | PostGolgi ctrl | tolC growth inh | PostGolgi yeast | Ecoli WT expand | HePTP inh | PLAP act
O=C1/C(=C\c2ccc(OS(=O)(=O)c3ccccc3[N+](=O)[O-])cc2)SC(=S)N1c1ccccc1 | . | . | . | . | -2.8 | .
COc1ccc(N(CC(=O)Nc2cccc(C)c2)S(=O)(=O)c2c(C)n[nH]c2C)cc1 | -6.1 | -1.6 | 4.8 | 6.0 | 5.4 | 1.9
COC(=O)C1=NN(C(=O)c2ccccc2)C(O)(C(C)(C)C)C1 (stereo not given) | . | . | . | . | 6.2 | .
O=C1c2cnc3nc(SCc4ccccc4)nn3c2CC2c3ccccc3CCN12 (stereo not given) | 95.8* | . | 68.4* | 2.0 | . | 1
CCOC(=O)c1cnc(-n2cc(C)cn2)nc1Nc1ccccc1OCC | 12.9 | 67.8* | -4.8 | 3.0 | 4.8 | 1.1
CC(C)CCNC(=O)CN(C(=O)Cn1nnc(-c2ccccc2F)n1)c1cccc2c1CCCC2 | 10.6 | . | 0.4 | -26.0 | . | 2.6*
O=C(Nc1ccc(S(=O)(=O)N2CCc3ccccc32)cc1)c1ccc(Cl)cc1 | . | . | . | . | -14.8 | .
COc1cccc(/C=C/C(=O)c2ccc(Cl)cc2)c1OC | . | . | . | . | -1.9 | .
O=C(NC(=S)Nc1sc2c(c1C(=O)O)CCC2)c1ccccc1 | . | . | . | . | 3.2 | .
CN1/C(=C/C(=O)c2nc(S(C)(=O)=O)ncc2Cl)C(C)(C)c2ccccc21 | 60.0* | 47.8 | 15.7 | -3.0 | 6.7 | 1.1
CCOc1ccccc1N1CCN(C(=O)c2cccc(-c3ccc(O)cc3)c2)CC1 | 98.8* | 20.1 | 4.9 | -5.0 | 9.5 | 1.6
Cc1cc(N2C(=O)c3ccc(S(=O)(=O)c4ccc(C(=O)O)cc4)cc3C2=O)ccc1[N+](=O)[O-] | . | . | . | . | 0.3 | .
COc1ccccc1N1CCN(C(=O)c2cc(-c3cccc(Cl)c3)on2)CC1 | 21.2 | 68.8* | -2.3 | -18.0 | 6.8 | 1.1
O=c1c(/C=C(\O)c2ccc([N+](=O)[O-])cc2)nc2ccccc2n1-c1ccccc1 | . | . | . | . | 6.6 | .
CCOC(=O)N1CCN(C(=O)CSCC(=O)Nc2nc(-c3ccc(OC)cc3)cs2)CC1 | 30.4* | -8.9 | -12.3 | -2.0 | -1.3 | 1.3
CCc1ccc2[nH]c(=O)c(C(c3nnnn3CC3CCCO3)N3CCN4CCCC4C3)cc2c1 (stereo not given) | 30.3* | -4.4 | -12.3 | 7.0 | 3.9 | 1.7
O=C(N=Nc1c(O)[nH]c2ccc(Br)cc12)c1ccc(Cl)cc1Cl | . | . | . | . | -21.8 | .
CCCCC(CC)C(=O)Nc1ccccc1C(=O)NC(C)C (stereo not given) | 37.1* | -5.1 | 2.0 | 9.0 | 6.0 | 0.9
COc1cc(SC)ccc1C(=O)Nc1ccon1 | 31.5* | -3.3 | -4.6 | -3.0 | -5.1 | 1
CCOC(=O)c1c(C)oc2c1cc(O)c1ccccc12 | 38.8* | -8.8 | -5.9 | 4.0 | -5.2 | 1
O=c1c2[nH]c3ccccc3c2ncn1C1CCCCC1 | 17.7 | 5.1 | 34.0* | -13.0 | 9.4 | 1
NC(=O)CSc1nc2scc(-c3ccco3)c2c(=O)n1-c1ccccc1 | -5.3 | 2.6 | -15.3 | -3.0 | 2.5 | 1.2
COc1ccccc1N1CCN(C(=O)C2c3ccccc3Oc3ccccc32)CC1 | 41.6* | 15.3 | 17.4 | -2.0 | -8.8 | 1.8
Clc1ccc(Cn2nnc(-c3ccc(CN4CCOCC4)cc3)n2)cc1 | 50.9* | 50.9 | 82.0* | 19.0 | 9.6 | 1.5
Cc1cc(C)nc(NC2=NCC(=O)N2c2cccc(Cl)c2)n1 | -4.1 | 10.8 | -0.7 | -6.0 | 2.1 | 2.1*
SMILES | PostGolgi ctrl | tolC growth inh | PostGolgi yeast | Ecoli WT expand | HePTP inh | PLAP act
O=C(NC(=S)Nc1ccc(-c2nc3ccccc3s2)cc1)c1ccccc1Cl | . | . | . | . | -3.5 | .
Cc1cc(C)cc(N2C(=O)NC(=O)/C(=C\c3ccc(I)o3)C2=O)c1 | . | . | . | . | 25.4 | .
COc1ccc(Cl)cc1N1Cc2ccccc2C1 | 32.1* | . | -5.4 | -13.0 | . | 1.5
Cc1ccc2nc(SCC(=O)Nc3cc(C)on3)[nH]c2c1 | 3.6 | -0.3 | 6.9 | 16.0 | 7.8 | 1.9
CC1CCC(C(C)C)C(OC(=O)CSc2nc(N)cc(=O)[nH]2)C1 (stereo not given) | 41.8* | . | -14.7 | 1.0 | . | 1.1
CCc1oc(C(=O)O)cc1CN(CC)CC | 7.5 | 1.3 | -0.8 | -9.0 | 0.8 | 0.9
